# ChEMBL document CHEMBL2440017, “Discovery of a potent, selective, and orally bioavailable histamine H3 receptor antagonist SAR110068 for the treatment of sleep-wake disorders” (Bioorg Med Chem Lett, 2013)
# Active and inactive are the calls of the source. The rule behind the calls is not given here.
# Columns and labels:
# Rattus norvegicus [1] = test: Awakening activity in rat assessed as increased wakefulness at 3 to 10 mg/kg, po after 4 hrs; assay type: functional, organism-based
# In short: (§1)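 Rats given compound orally at 3 or 10 mg/kg, or reference drugs i.p. or p.o. at 10 mg/kg. EEG recorded during the light phase and scored as wakefulness, slow wave sleep and REM sleep. Time-course analysis of the effects.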
# Rattus norvegicus [2] = test: Awakening activity in rat assessed as increased wakefulness at 3 to 10 mg/kg, po; assay type: functional, organism-based; in short: as §1
# [3] = Plasma concentration in cynomolgus monkey at 30 mg/kg, iv after 15 mins; assay type: ADME, organism-based, Macaca fascicularis; design: dose 30 mg/kg, route intravenous
# Cynomolgus monkey = test: Cardiotoxicity in cynomolgus monkey assessed as blood arterial pressure and heart rate at 10 mg/kg, iv; assay type: toxicity, organism-based, Macaca fascicularis; design: dose 10 mg/kg, route intravenous; details: in vivo
# In short: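 Anaesthetized cynomolgus monkeys dosed 10 mg/kg i.v. Arterial blood pressure, heart rate and ECG (PR, QRS, QTc intervals) monitored. Plasma drug sampled at 5, 15 and 30 min post-dose.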
# Mus musculus = test: Toxicity in mouse assessed as tremors at 100 mg/kg, po; assay type: organism-based; design: dose 100 mg/kg, route oral; details: in vivo
# Salmonella typhimurium = test: Genotoxicity in Salmonella typhimurium at 3 to 1000 ug/ml by Ames 2 test in presence of human liver microsomes; assay type: toxicity, organism-based; details: salmonella enterica subsp. enterica serovar typhimurium
# In short: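 Ames II and micronucleus tests, Ames over 3–1000 µg/mL and MNT over 5–950 µg/mL. Each run with and without metabolic activation by human liver microsome preparations.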
# [4] = biological target: Voltage-gated inwardly rectifying potassium channel KCNH2 (Homo sapiens, UniProt Q12809); test: Inhibition of human ERG expressed in CHO cells by patch-clamp technique; assay type: cell-based
# In short: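 hERG current recorded by whole-cell patch clamp in CHO cells stably transfected with the human ERG gene.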
# [5] = Inhibition of p-glycoprotein (unknown origin); details: human
# [6] = Inhibition of CYP450 in human hepatocytes at > 100 uM; assay type: ADME, cell-based, Hepatocyte
# [7] = Induction of CYP450 in human hepatocytes at 1 to 60 uM; assay type: ADME, cell-based, Hepatocyte
# In short: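 Human hepatocytes (n = 4) exposed at 1–60 concentration and examined for induction of CYP isoforms.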
# [8] = Ratio of AUC (0 to infinity) in Sprague-Dawley rat brain to AUC (0 to infinity) in Sprague-Dawley rat at 2 mg/kg, iv; assay type: ADME, organism-based; design: dose 2 mg/kg, route intravenous; details: read-out: Ratio AUC
# In short: (§2)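 Male Sprague–Dawley rats received 2 mg/kg i.v. (0.5 mg/mL in saline) or 10 mg/kg p.o. (1.0 mg/mL in 0.5% MC/0.2% Tween80). Plasma and brain AUC0-inf were measured, and the B/P ratio was calculated from i.v. AUC0-inf.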
# [9] = Elimination half life in Sprague-Dawley rat brain at 10 mg/kg, po; assay type: ADME, organism-based; design: dose 10 mg/kg, route oral; details: read-out: beta t1/2 (converted)
# In short: (§3)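 Oral gavage at 10 mg/kg to male OF1 mice (vehicle 5% DMSO/0.5% MC/0.2% Tween80, 1.0 mg/mL) or male Sprague-Dawley rats (vehicle 0.5% MC/0.2% Tween80, 1.0 mg/mL). Plasma and brain exposure and half-life determined.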
# [10] = AUC (0 to infinity) in Sprague-Dawley rat brain at 2 mg/kg, iv; assay type: ADME, organism-based; design: dose 2 mg/kg, route intravenous, time infinity
# In short: (§4)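 Male OF1 mice or male Sprague-Dawley rats, single 2 mg/kg i.v. dose. Mouse vehicle 50% 1-methyl-2-pyrrolidinone in saline at 1.0 mg/mL; rat vehicle saline at 0.5 mg/mL. Plasma and brain levels followed over time; AUC0-inf, t1/2 and clearance derived from exposure. Brain/plasma ratio uses i.v. AUC0-inf.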
# [11] = Elimination half life in Sprague-Dawley rat plasma at 10 mg/kg, po; assay type: ADME, organism-based; design: dose 10 mg/kg, route oral; details: read-out: beta t1/2 (converted); in short: as §3
# [12] = AUC (0 to infinity) in Sprague-Dawley rat plasma at 10 mg/kg, po; assay type: ADME, organism-based; design: time infinity, dose 10 mg/kg, route oral; in short: as §3
# [13] = Volume of distribution in Sprague-Dawley rat plasma at 2 mg/kg, iv; assay type: ADME, organism-based; design: dose 2 mg/kg, route intravenous; in short: as §2
# [14] = Elimination half life in OF1 mouse brain at 10 mg/kg, po; assay type: ADME, organism-based; design: dose 10 mg/kg, route oral; details: read-out: beta t1/2 (converted); in short: as §3
# [15] = AUC in OF1 mouse brain at 10 mg/kg, po; assay type: ADME, organism-based; design: dose 10 mg/kg, route oral; in short: as §3
# [16] = AUC (0 to infinity) in OF1 mouse brain at 2 mg/kg, iv; assay type: ADME, organism-based; design: time infinity, dose 2 mg/kg, route intravenous; in short: as §4
# [17] = Elimination half life in OF1 mouse plasma at 10 mg/kg, po; assay type: ADME, organism-based; design: dose 10 mg/kg, route oral; details: read-out: beta t1/2 (converted); in short: as §3
# [18] = AUC in OF1 mouse plasma at 10 mg/kg, po; assay type: ADME, organism-based; design: dose 10 mg/kg, route oral; in short: as §3
# Plasma [19] = test: Clearance in OF1 mouse plasma at 2 mg/kg, iv; assay type: ADME, organism-based; design: dose 2 mg/kg, route intravenous; details: in vivo; in short: as §4
# [20] = Volume of distribution in OF1 mouse plasma at 2 mg/kg, iv; assay type: ADME, organism-based; design: dose 2 mg/kg, route intravenous
# In short: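 Male OF1 mice received 2 mg/kg i.v. (1.0 mg/mL in 50% 1-methyl-2-pyrrolidinone/saline) or 10 mg/kg p.o. (1.0 mg/mL in 5% DMSO/0.5% MC/0.2% Tween80). Plasma and brain AUC0-inf were measured, and the B/P ratio was calculated from i.v. AUC0-inf.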
# [21] = Elimination half life in OF1 mouse plasma at 2 mg/kg, iv; assay type: ADME, organism-based; design: dose 2 mg/kg, route intravenous; details: read-out: beta t1/2 (converted); in short: as §4
# Cytochrome P450 2D6 = Cytochrome P450 2D6 (Homo sapiens, UniProt P10635); test: Inhibition of CYP2D6 (unknown origin); assay type: ADME
# CYP3A4 = CYP3A4 (Homo sapiens, UniProt P08684); test: Inhibition of CYP3A4 (unknown origin) at 5 uM; assay type: ADME
# [22] = Metabolic stability in rabbit microsomes; assay type: ADME, Oryctolagus cuniculus, Microsome
# In short: (§5)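 Percentage biotransformation measured in vitro in liver microsomes of each species.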
# [23] = Metabolic stability in monkey microsomes; assay type: ADME, Macaca mulatta, Microsome; details: rhesus monkey; in short: as §5
# [24] = Biotransformation in human microsomes; assay type: ADME, Microsome; details: read-out: Activity
# In short: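 Percentage biotransformation measured in human liver microsomes in vitro.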
# [25] = Metabolic stability in mouse microsomes; assay type: ADME, Microsome; in short: as §5
# Plasma [26] = test: Metabolic stability in sheep plasma; assay type: ADME, cell-free, Ovis aries
# In short: (§6)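 Compound stability measured in plasma of each species in vitro.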
# Plasma [27] = test: Metabolic stability in rabbit plasma; assay type: ADME, cell-free, Oryctolagus cuniculus; in short: as §6
# Plasma [28] = test: Metabolic stability in dog plasma; assay type: ADME, cell-free, Canis lupus familiaris; in short: as §6
# Plasma [29] = test: Metabolic stability in rat plasma; assay type: ADME, cell-free; in short: as §6
# Homo sapiens = species on record: Homo sapiens; test: Inhibition of sigma 2 receptor (unknown origin) at 10 uM
# In short: (§7)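 CEREP selectivity panel: percent inhibition of control specific binding at 10 µM.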
# Plasma [30] = test: Metabolic stability in human plasma; assay type: ADME, cell-free; in short: as §6
# [31] = biological target: Sigma non-opioid intracellular receptor 1 (Homo sapiens) (UniProt Q99720); test: Inhibition of sigma 1 receptor (unknown origin) at 10 uM; in short: as §7
# Histamine H3 receptor [32] = biological target: T1, Histamine H3 receptor (Homo sapiens, UniProt Q9Y5N1); test: Displacement of [3H]N-alpha-methylhistamine from human histamine H3 receptor expressed in CHO cells; assay type: cell-based
# Histamine H3 receptor [33] = biological target: T1, Histamine H3 receptor; test: Antagonist activity at human histamine H3 receptor expressed in CHO cells co-expressing CRE-Luc; assay type: functional, cell-based
# [34] = Solubility of the compound in water; assay type: physicochemical
# [35] = Lipophilicity, log P of the compound; assay type: physicochemical; details: octanol/water
# In short: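 clogP calculated with ACD/Labs methods.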
# Histamine receptor H3 = Histamine receptor H3 (Macaca mulatta, UniProt Q865E1); test: Displacement of [3H]N-alpha-methylhistamine from rhesus monkey histamine H3 receptor expressed in CHO cells; assay type: cell-based
# In short: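 Membranes from CHO cells stably expressing rhesus monkey H3 receptor. Competition binding against [3H]N-α-methylhistamine; Ki values are means of three or more determinations.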
# T1 sequence (Q9Y5N1 whole entry): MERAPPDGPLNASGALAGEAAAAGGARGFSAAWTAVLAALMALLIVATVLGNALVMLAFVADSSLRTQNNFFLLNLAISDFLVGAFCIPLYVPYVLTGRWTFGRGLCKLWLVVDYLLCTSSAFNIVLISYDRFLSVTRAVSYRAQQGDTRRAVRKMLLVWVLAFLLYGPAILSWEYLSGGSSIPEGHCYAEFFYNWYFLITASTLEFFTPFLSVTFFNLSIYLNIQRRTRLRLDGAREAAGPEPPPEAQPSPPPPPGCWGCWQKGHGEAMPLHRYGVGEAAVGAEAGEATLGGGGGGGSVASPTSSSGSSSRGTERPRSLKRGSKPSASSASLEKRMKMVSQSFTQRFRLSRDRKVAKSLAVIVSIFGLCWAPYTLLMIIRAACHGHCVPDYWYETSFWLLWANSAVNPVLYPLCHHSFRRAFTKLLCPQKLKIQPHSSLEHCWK
# Chain of Cytochrome P450 2D6 (P10635 whole entry): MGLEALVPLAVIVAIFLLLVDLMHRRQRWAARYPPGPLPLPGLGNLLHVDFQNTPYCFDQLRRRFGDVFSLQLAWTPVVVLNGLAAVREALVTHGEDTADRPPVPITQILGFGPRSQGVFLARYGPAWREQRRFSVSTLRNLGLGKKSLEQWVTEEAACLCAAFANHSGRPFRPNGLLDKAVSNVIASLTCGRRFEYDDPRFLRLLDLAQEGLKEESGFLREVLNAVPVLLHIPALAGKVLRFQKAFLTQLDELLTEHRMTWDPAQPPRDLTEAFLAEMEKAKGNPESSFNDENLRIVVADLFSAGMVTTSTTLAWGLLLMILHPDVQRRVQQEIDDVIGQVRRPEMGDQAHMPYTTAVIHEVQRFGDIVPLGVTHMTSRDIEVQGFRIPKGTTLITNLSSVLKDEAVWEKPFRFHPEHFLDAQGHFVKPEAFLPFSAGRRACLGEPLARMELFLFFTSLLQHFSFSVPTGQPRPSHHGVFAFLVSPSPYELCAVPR
# Chain of CYP3A4 (P08684 whole entry): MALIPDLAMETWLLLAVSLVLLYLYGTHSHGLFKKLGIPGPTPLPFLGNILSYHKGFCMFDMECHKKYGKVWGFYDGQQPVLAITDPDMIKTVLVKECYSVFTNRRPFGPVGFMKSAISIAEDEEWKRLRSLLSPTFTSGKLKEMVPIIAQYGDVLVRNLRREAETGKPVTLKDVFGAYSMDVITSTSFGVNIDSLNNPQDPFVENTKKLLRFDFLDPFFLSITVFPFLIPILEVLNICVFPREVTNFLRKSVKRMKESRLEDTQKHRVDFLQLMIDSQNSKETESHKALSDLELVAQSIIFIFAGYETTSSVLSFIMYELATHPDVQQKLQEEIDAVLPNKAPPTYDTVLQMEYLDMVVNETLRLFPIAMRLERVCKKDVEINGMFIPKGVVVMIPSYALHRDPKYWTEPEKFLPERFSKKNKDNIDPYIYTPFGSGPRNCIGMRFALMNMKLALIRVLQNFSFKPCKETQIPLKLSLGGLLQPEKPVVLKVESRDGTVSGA
# Chain of Voltage-gated inwardly rectifying potassium channel KCNH2 (Q12809 whole entry): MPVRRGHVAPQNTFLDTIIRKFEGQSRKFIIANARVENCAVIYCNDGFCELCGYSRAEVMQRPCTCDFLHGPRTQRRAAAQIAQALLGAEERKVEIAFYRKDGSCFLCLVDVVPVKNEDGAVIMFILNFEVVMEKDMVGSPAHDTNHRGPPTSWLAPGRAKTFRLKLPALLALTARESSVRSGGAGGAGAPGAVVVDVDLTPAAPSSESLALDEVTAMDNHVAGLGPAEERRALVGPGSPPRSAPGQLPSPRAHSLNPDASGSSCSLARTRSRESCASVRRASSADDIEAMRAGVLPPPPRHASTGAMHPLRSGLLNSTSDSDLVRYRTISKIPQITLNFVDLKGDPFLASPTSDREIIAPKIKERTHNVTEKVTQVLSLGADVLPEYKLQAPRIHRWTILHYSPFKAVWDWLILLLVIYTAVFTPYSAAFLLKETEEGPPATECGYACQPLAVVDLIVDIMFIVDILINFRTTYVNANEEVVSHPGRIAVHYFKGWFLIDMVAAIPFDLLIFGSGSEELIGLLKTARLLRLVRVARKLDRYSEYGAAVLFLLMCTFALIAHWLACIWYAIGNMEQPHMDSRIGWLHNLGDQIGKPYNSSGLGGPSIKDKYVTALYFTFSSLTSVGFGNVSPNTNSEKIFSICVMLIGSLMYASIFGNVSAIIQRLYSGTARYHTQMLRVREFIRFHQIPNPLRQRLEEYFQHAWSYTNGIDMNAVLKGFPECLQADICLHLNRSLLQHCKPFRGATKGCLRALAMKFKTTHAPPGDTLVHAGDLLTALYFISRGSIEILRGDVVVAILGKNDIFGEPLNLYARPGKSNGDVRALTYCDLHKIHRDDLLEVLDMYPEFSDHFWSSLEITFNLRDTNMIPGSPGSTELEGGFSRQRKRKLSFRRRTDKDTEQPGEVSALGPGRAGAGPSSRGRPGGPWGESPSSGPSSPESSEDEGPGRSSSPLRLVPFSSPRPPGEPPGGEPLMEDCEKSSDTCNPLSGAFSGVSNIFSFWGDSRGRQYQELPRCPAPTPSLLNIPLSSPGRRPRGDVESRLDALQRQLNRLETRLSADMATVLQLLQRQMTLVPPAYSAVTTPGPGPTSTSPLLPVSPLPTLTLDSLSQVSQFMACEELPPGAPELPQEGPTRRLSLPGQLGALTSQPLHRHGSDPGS
# Chain of Histamine receptor H3 (Q865E1 whole entry): as the sequence (Q9Y5N1 whole entry) above, with D148N, A240G, V282A, A289T, T290A, V300A, H442Q counted along it
# Chain of Sigma non-opioid intracellular receptor 1 (Homo sapiens) (Q99720 whole entry): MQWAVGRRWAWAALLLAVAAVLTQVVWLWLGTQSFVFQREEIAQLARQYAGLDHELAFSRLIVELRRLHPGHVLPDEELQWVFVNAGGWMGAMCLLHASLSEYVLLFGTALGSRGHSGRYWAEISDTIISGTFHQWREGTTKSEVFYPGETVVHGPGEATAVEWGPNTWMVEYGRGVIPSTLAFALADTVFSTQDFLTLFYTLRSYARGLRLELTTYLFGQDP
structure (smiles),measurement,setting,value
Cc1cc(N2CC[C@H](N3CCC[C@@H]3C)C2)ccc1NC(=O)C1CCOCC1,Activity,Rattus norvegicus [1],Active
same,Activity,Rattus norvegicus [2],Active
same,concentration at 0.25 h,[3],11 µM
same,Activity,Cynomolgus monkey,Non-toxic
same,Activity,Mus musculus,Non-toxic
same,Activity,Salmonella typhimurium,Non-toxic
same,IC50,[4],18900 nM
same,inhibition (INH),[5],Not Active
same,inhibition (INH),[6],Not Active
same,Activity,[7],Not Active
same,Kp,[8],0.33
same,half-life,[9],3.8 h
same,AUC(0-inf),[10],700 ng·h/mL
same,half-life,[11],3 h
same,AUC(0-inf),[12],8400 ng·h/mL
same,Vd,[13],3.1 L/kg
same,half-life,[14],1.9 h
same,AUC,[15],1200 ng·h/mL
same,AUC(0-inf),[16],380 ng·h/mL
same,half-life,[17],2.3 h
same,AUC,[18],3200 ng·h/mL
same,clearance,Plasma [19],30 mL/min/kg
same,Vd,[20],3.5 L/kg
same,half-life,[21],3.6 h
same,inhibition (INH),Cytochrome P450 2D6,Active
same,inhibition at 5 µM,CYP3A4,61%
same,Stability,[22],Stable
same,Stability,[23],Stable
same,metabolised,[24],< 5%
same,Stability,[25],Stable
same,Stability,Plasma [26],Stable
same,Stability,Plasma [27],Stable
same,Stability,Plasma [28],Stable
same,Stability,Plasma [29],Stable
same,inhibition,Homo sapiens,53%
same,Stability,Plasma [30],Stable
same,inhibition,[31],53%
same,Ki,Histamine H3 receptor [32],1 nM
same,EC50,Histamine H3 receptor [33],0.9 nM
same,solubility,[34],1100 µg/mL
same,logP,[35],1.31
same,Ki,Histamine receptor H3,0.97 nM
